ChEMBL document CHEMBL3091326, “Design, synthesis, and evaluation of curcumin-derived arylheptanoids for glioblastoma and neuroblastoma cytotoxicity” (Bioorg Med Chem Lett, 2013)
pIC50: −log10 of the molar value.

Legend:
[1] = Cytotoxicity against human U87MG cells after 5 days by methylene blue staining assay; assay type: functional, cell-based, U-87MG ATCC; conditions: U-87 MG, 120 h
Procedure, shortened: (§1)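 Cells exposed in triplicate to vehicle or increasing compound concentrations; survival read 5 days post-exposure. Cell mass quantified by methylene blue staining, dye solubilized in 0.1N HCl, absorbance at 610nm. Mean and standard deviation; significance vs media control by Dunnett's multiple comparisons test. IC50 derived from dose-response data.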

[2] = test system: SK-N-SH; assay: Cytotoxicity against human SK-N-SH cells after 5 days by methylene blue staining assay; assay type: functional, cell-based; conditions: 120 h; procedure, shortened: as §1
[3] = test system: SK-N-FI; assay: Cytotoxicity against human SK-N-FI cells after 5 days by methylene blue staining assay; assay type: functional, cell-based; conditions: 120 h; procedure, shortened: as §1
[4] = Cytotoxicity against p53-knockdown human U87MG cells after 5 days by methylene blue staining assay; assay type: functional, cell-based, U-87MG ATCC; conditions: U-87 MG, 120 h; procedure, shortened: as §1
[5] = Cytotoxicity against human U87MG cells expressing sh-GFP after 5 days by methylene blue staining assay; assay type: functional, cell-based, U-87MG ATCC; conditions: U-87 MG, 120 h; procedure, shortened: as §1
[6] = Cytotoxicity against human CD34-positive blood stem/progenitor cells at 30 uM after 10 to 14 days by inverted light microscopic analysis relative to control; assay type: cell-based
Procedure, shortened: (§2)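 Human CD34+ progenitor cells isolated from umbilical cord blood, treated in triplicate at 0.3, 3.0 and 30 µM in colony-forming unit assays. Progenitor cell (colony) frequency determined after 14 days; compared against control.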

[7] = Cytotoxicity against human CD34-positive blood stem/progenitor cells at 0.3 to 30 uM after 10 to 14 days by inverted light microscopic analysis; assay type: cell-based; procedure, shortened: as §2

SMILES | pIC50 [1] | pIC50 [2] | pIC50 [3] | pIC50 [4] | pIC50 [5] | Activity [6] [%] | Activity [7]
COc1cc(OC)c(C(C#CCCc2ccc(O[Si](C)(C)C(C)(C)C)cc2)CC(=O)c2ccc(O[Si](C)(C)C(C)(C)C)cc2)c(OC)c1 (centres undefined) | 4.72 | 4.31 | < 4.00 |  |  |  | 
COc1cc(OC)c(C(C#CCCc2ccc(O[Si](C)(C)C(C)(C)C)cc2)CC(=O)c2ccc(OC(C)=O)cc2)c(OC)c1 (centres undefined) | 5.10 | 4.93 | 4.66 | 5.15 | 5.16 | 20 | Non-toxic
COc1cc(OC)c(C(C#CCCc2ccc(O[Si](C)(C)C(C)(C)C)cc2)CC(=O)c2ccc(O)cc2)c(OC)c1 (centres undefined) | 5.12 | 4.74 | 4.51 | 5.15 | 5.15 |  | Non-toxic
COc1cc(/C=C/C(=O)CC(=O)/C=C/c2ccc(O)c(OC)c2)ccc1O [CURCUMIN] | 5.09 | 5.19 | 4.95 |  |  |  | 
